# In the library only some 0.77% were active in any assay of this set; here they are far more common.
# mIAP activ: activators of mouse IAP, primary screen, biochemical, luminescence, uHTS; intestinal alkaline phosphatase [Mus musculus]; 330,000 compounds, 0.24% hits; activation factor at 10 µM; muIAP, CDP-Star luminescence, 30 min; stronger effect = higher value; 1 = vehicle-only enzyme signal, 0 = enzyme-free wells;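 active = activation factor of at least 2 at 20 µM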
#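 System: Mouse IAP enzyme | Also added: CDP-Star substrate | Dosing: Compounds dispensed in DMSO | Schedule: 30 min enzyme-substrate-compound incubation at room temperature | Technique: Chemiluminescence readout | Control set: DMSO-only wells and no-enzyme negative control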
# hIAP block: human IAP inhibitors, primary screen, biochemical, luminescence, uHTS. purified IAP, CDP-Star luminescence, 30 min. Intestinal-type alkaline phosphatase (Homo sapiens), P09923. inhibition, % at 10 µM. 330,000 compounds, 0.12% hits;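 active = inhibition reaching a set limit with compound at 10 µM in the primary screen, cut at about 35% in these data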;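 note: plate controls were DMSO wells with enzyme for no effect and no-enzyme buffer wells for full effect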
# Target sequence (P09923 whole entry, looked up): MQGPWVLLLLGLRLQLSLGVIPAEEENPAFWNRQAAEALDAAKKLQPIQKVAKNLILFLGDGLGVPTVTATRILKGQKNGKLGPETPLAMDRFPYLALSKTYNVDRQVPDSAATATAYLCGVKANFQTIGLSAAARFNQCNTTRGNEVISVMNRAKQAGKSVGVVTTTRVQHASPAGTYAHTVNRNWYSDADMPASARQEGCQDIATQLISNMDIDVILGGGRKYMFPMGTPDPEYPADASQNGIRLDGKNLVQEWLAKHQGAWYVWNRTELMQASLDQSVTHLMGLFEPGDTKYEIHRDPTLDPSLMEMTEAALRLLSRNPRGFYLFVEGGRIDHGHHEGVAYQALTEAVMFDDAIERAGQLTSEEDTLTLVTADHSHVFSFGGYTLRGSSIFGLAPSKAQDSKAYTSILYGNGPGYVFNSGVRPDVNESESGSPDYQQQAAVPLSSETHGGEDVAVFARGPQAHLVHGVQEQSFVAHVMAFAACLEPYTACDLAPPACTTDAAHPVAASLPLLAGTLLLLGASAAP
# bIAP activator: bovine intestinal alkaline phosphatase activators, primary screen, biochemical, bovine IAP, CDP-star luminescence; purified bovine IAP, 30 min; stronger effect = higher value; fold of DMSO-control signal, blank-subtracted; alkaline phosphatase, intestinal [Bos taurus]; activation factor at 20 µM; 200,000 compounds, 0.17% hits;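 active = activation factor of 2 or more at 20 µM, a signal rise over negative controls twice the positive control's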
# hIAP act: human IAP activators, primary screen, biochemical, luminescence, uHTS; Intestinal-type alkaline phosphatase (Homo sapiens), P09923; purified human IAP, CDP-Star luminescence, 30 min; stronger effect = higher value; 1 = vehicle-only enzyme, 0 = enzyme-free background; activation factor at 10 µM; 330,000 compounds, 0.16% hits; AID 2524, 2010;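 active = activation factor of the enzyme at least 2-fold when tested at 20 µM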
# mIAP block: inhibitors of mouse IAP, primary screen, biochemical, luminescence, uHTS. inhibition, % at 10 µM. AID 2806, 2010. 330,000 compounds, 0.2% hits. intestinal alkaline phosphatase [Mus musculus]. purified mouse IAP, CDP-Star luminescence, 30 min;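 active = inhibition of at least 40% at 10 µM in the primary screen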;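 note: plate controls were DMSO with enzyme for no effect and no enzyme wells for full effect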
# bIAP inh: bovine intestinal alkaline phosphatase inhibitors, primary screen, selectivity assay for TNAP inhibitor project, biochemical, bovine IAP, CDP-star luminescence. alkaline phosphatase, intestinal [Bos taurus]. purified bovine IAP, 30 min. inhibition, % at 20 µM. 190,000 tested, under 10 active. AID 1019, 2008;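 active = over 50% inhibition of intestinal alkaline phosphatase at 20 µM in the single-dose screen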
#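 System: Purified bovine intestinal alkaline phosphatase (IAP) enzyme | Input: IAP diluted 1/65,000,000 in the well | Also added: CDP-star chemiluminescent phosphatase substrate, 30 µM final | Dosing: 20 µM single dose | Times: Enzyme reaction for 30 min at room temperature | Detection: Luminescence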
# hIAP act conf: human IAP activators, confirmation, biochemical, luminescence, single concentration, uHTS hits; 880 compounds, 10% hits; AID 434926, 2010; purified IAP, CDP-Star luminescence, 30 min; stronger effect = lower value; activation (%Activity, negative = activation), % at 8.3 µM; shares compounds with hIAP act;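 active = at least twofold enzyme activation in any of six single-dose repeats, which the averaged readout prints as negative percent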
# An asterisk follows results filed as active; . = not tested or not shown; + = active, no number.
SMILES,mIAP activ,hIAP block,bIAP activator,hIAP act,mIAP block,bIAP inh,hIAP act conf
NC(=O)c1c(NC(=O)c2ccc(F)cc2)sc2c1CCC2,0.89,37*,.,0.63,11,.,+
CCc1ccc(C(=O)COC(=O)c2n[nH]c3ccccc23)cc1,0.93,-18,1,1.2,7,1,.
CCCCn1c(O)c(N=Nc2ccccc2O)c2ccccc21,0.8,-174,.,2.7*,20,.,6
O=C(CCNS(=O)(=O)c1ccccc1C(F)(F)F)NNC(=O)c1csc(N2CCOCC2)n1,0.79,-107,.,2.1*,21,.,0
C=CCn1c(CNS(=O)(=O)c2ccc(F)cc2)n[nH]c1=S,1.1,9,.,0.91,-6,.,.
O=C(CN1CCN(S(=O)(=O)c2ccccc2)CC1)N1CCCCC1,1.2,-14,.,1.1,-16,.,.
Cc1ccc(/C=C2\SC(=S)N(C3CCS(=O)(=O)C3)C2=O)o1 (centres undefined),0.61,9,1,0.91,39,-2,.
Cc1ccc(S(=O)(=O)N2CCN(C(=O)CCn3cncn3)CC2)cc1,1.1,36*,.,0.64,-5,.,-53
C=CCn1c(SCC(=O)NC2CC2)nnc1-c1cccc(OC)c1,1.1,41*,.,0.59,-8,.,-18
S=C(NCCc1ccccc1)NC1CCCCCC1,1.3,-1,0.5,1,-26,49,.
O=C(Cc1coc2ccc3ccccc3c12)NCc1ccccc1,1.1,-103,0.8,2*,-7,21,59
N#C/C(=C\c1ccc(O)c(O)c1)C(=O)N1CCCC1,0.81,20,0.8,0.8,19,23,.
O=C(NCCN1CCCCC1)Nc1ccc(F)c(Cl)c1,1.1,10,0.9,0.9,-14,10,.
CN1CCN(CCNC(=O)Cn2c(=O)c3cccn3c3ccc(F)cc32)CC1,0.93,39*,.,0.61,7,.,35
CC(=O)Nc1ccc(N/C(N)=N/c2nc(C)cc(C)n2)cc1,1.1,11,1,0.89,-6,-1,.
CCC(=O)Oc1ccc(C(=O)Nc2ccc3c(c2)OCO3)cc1,1,-2,1.2,1,-1,-19,.
CC(NC(=S)NC1CCC(C(C)(C)C)CC1)c1ccccc1 (centres undefined),4.5*,-101,.,2*,-348,.,-111*
COc1ccc(S(=O)(=O)NNC(=O)Nc2ccc(F)cc2F)c(OC)c1,0.98,5,.,0.95,2,.,.
O=c1c2c(-c3cccs3)csc2ncn1-c1ccc(Br)cc1,0.86,61*,0.9,0.39,14,6,-112*
CC(C)(C)NC(=O)C(=O)NN=C1CCCCCC1,1,-7,1,1.1,-5,2,.
O=C(N/N=C/c1ccc2cccnc2c1)c1nc2ccccc2c(=O)[nH]1,0.91,-167,.,2.7*,9,.,-193*
N#C/C(=C\c1ccc(O)c(O)c1)C(=O)Nc1ccccc1,0.75,52*,.,0.48,25,.,3
O=C(CN1CCCC1)Nc1ccc(F)cc1,0.92,1,0.9,0.99,8,6,.
Cc1ccc(C2CC2C(=O)NNC(=S)Nc2ccc(Cl)cc2)cc1 (centres undefined),0.94,-139,1.1,2.4*,6,-11,-11
CN(Cc1ccccc1)C(=O)COC(=O)C1CCN(S(=O)(=O)c2cccs2)CC1,1,-11,1.1,1.1,-2,-11,.
SMILES,mIAP activ,hIAP block,bIAP activator,hIAP act,mIAP block,bIAP inh,hIAP act conf
Cc1ccc(C)c(NC(=S)NCc2ccccc2)c1,0.99,8,.,0.92,1,.,.
O=C(O)c1ccc(S(=O)(=O)N2CCSCC2)cc1,1,-27,.,1.3,-2,.,.
O=C(CC(=O)c1ccccc1)Nc1ccccn1,1,42*,.,0.58,-1,.,-16
CC(C)C(NC(=O)c1ccccc1F)C(=O)NCCc1ccccn1 (centres undefined),1,-2,0.9,1,-5,6,.
CCc1nnc(NC(=O)CN2CCN(Cc3ccccc3Cl)CC2)s1,1.1,2,.,0.98,-13,.,.
COc1ccccc1NC(=O)NNC(=O)c1cc2ccccc2cc1O,0.89,-101,.,2*,11,.,-55
O=C(N/N=C/c1ccccn1)c1cc(-c2ccc3ccccc3c2)n[nH]1,0.93,-125,0.8,2.2*,7,18,-30
O=C(CN1CCN(S(=O)(=O)c2ccccc2F)CC1)N1CCc2ccccc2C1,1.1,-12,.,1.1,-10,.,.
c1ccc2[nH]c(CCCCc3nc4ccccc4[nH]3)nc2c1,1.1,-43,.,1.4,-6,.,.
COc1ccccc1N(C)S(=O)(=O)c1ccc(Cl)c(C(=O)NNC(=O)c2ccccc2O)c1,0.62,-134,.,2.3*,38,.,59
COc1cccc(Cn2cccc(NC(=O)NCc3ccccc3)c2=O)c1,0.95,38*,.,0.61,5,.,9
O=C1c2c(O)cc(O)cc2O[C@H](c2ccc(O)cc2)[C@H]1O,0.89,-3,.,1,11,.,.
Cc1ccc(C(=O)N/C(=C\c2ccco2)C(=O)NCCCn2ccnc2)cc1C,1.1,86*,1.2,0.14,-6,-24,-63
CCCCN1C(=O)/C(=C/C=C2\SCCN2C)SC1=S,0.75,44*,0.7,0.56,25,28,-4
COc1ccc(-c2cc(=O)c3c(O)cc(O)cc3o2)cc1,0.97,12,.,0.88,3,.,.
O=C(CNC(=S)N(CCCN1CCOCC1)Cc1cccs1)NCc1ccccc1,1.1,-207,.,3.1*,-12,.,5
COC(=O)/C=C1\S/C(=N/NC(=O)c2ccccc2)NC1=O,0.84,-30,1.2,1.3,16,-24,.
Cc1ccc(-n2ncc3c(NNC(=O)c4ccco4)ncnc32)cc1C,0.94,-148,.,2.5*,6,.,41
CSc1ccccc1NC(=S)NCc1ccc(Cl)cc1,1.1,40*,.,0.6,-14,.,-32
Cc1ccc(OCC(=O)OCC(=O)Nc2ccc3c(c2)OCO3)cc1C,0.99,-11,.,1.1,1,.,.
Cn1nc(C(=O)NNC(=O)CCOc2ccc(C(C)(C)C)cc2)c2ccccc2c1=O,0.96,-114,.,2.1*,4,.,-19

# Screens: PubChem, Sanford-Burnham Center for Chemical Genomics
